Data set [1] can be described thus: Drug metabolism in rat kidney […] S9 fractions at 0.42 uCi/ml assessed as metabolite formation in presence of NADPH after 1 hr at 37 degC by LC-MS/MS method. It counts as ADME, subcellular. The note with it: s9, 1 h.
The test system of the next data set is Ileum. Nature of the data set: Drug distribution in F344 rat ileum at 1 mg/kg, po administered as single dose after 2 hrs by scintillation counting method. The arrangement: dose 1 mg/kg, route oral. The note with it: in vivo. It counts as ADME, organism-based. The procedure, abridged:
(§1)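 [14C]-labelled drug (1 mg/kg, 42.4 µCi/kg) was given orally to fasted F344 rats (148–168 g, n = 3). Contents of stomach, duodenum+jejunum, ileum and cecum were washed out with water at 0.5–8 h, homogenized, solubilized and counted by liquid scintillation. Results are % of dose, mean ± S.D.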

A short description of data set [2]: Drug excretion in cynomolgus monkey urine at 3 mg/kg, po administered as single dose after 0 to 48 hrs by scintillation counting method. The data set is classed as ADME, organism-based, Macaca fascicularis. On the set-up: dose 3 mg/kg, route oral. The note with it: in vivo.
Data set [3] can be described thus: Drug excretion in F344 rat feces at 1 mg/kg, iv administered as single dose after 0 to 168 hrs by scintillation counting method. The data set is classed as ADME, organism-based. On the set-up: dose 1 mg/kg, route intravenous. The note with it: in vivo. The procedure, abridged:
(§2)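 Fasted F344 rats (152–156 g iv via tail vein; 154–159 g oral; n = 4) received [14C]-labelled drug at 1 mg/kg (41.9 µCi/kg). Animals were kept in metabolic cages; urine and feces were collected to 168 h, and expired CO2 was trapped in 2-aminoethanol/2-methoxyethanol (1:1) to 48 h. Samples were counted by liquid scintillation (feces homogenized). Results are % of dose, mean ± S.D.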

The nature of data set [4]: Drug metabolism in anaerobic culture broth of F344 rat cecal content assessed as 1,4-dideoxy-1,4-imino-D-arabinitol formation at 63.5 uCi/ml after 24 hrs at 35 degC by LC-MS/MS method. The data set is classed as ADME.
A further data set has as its system Cynomolgus monkey. Nature of the data set: Total drug excretion in cynomolgus monkey at 3 mg/kg, iv administered as single dose after 0 to 48 hrs by scintillation counting method. The data set is classed as ADME, organism-based, Macaca fascicularis. The settings on record: in vivo. On the set-up: dose 3 mg/kg, route intravenous. The procedure, abridged: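 Fasted male cynomolgus monkeys (n = 4) were dosed with 14C-labelled drug at 3 mg/kg, iv via saphenous vein (191 µCi/kg) or orally by stomach catheter (156.5 µCi/kg). Urine, feces and cage-wash water were collected to 336 h. Radioactivity was measured by liquid scintillation counting, with feces homogenized in water, and expressed as % of dose.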

A short description of data set [5]: Drug excretion in F344 rat urine at 1 mg/kg, po administered as single dose after 0 to 168 hrs by scintillation counting method. It counts as ADME, organism-based. The settings on record: in vivo. The arrangement: dose 1 mg/kg, route oral. The method, boiled down:
as §2

Data set [6] can be described thus: Drug metabolism in anaerobic culture broth of monkey feces assessed as 1,4-dideoxy-1,4-imino-D-arabinitol formation at 63.5 uCi/ml after 24 hrs at 35 degC by LC-MS/MS method. The settings on record: cynomolgus monkey.
Data set [7] can be described thus: Drug excretion in F344 rat urine at 1 mg/kg, iv administered as single dose after 0 to 48 hrs by scintillation counting method. The data set is classed as ADME, organism-based. On the set-up: dose 1 mg/kg, route intravenous. The settings on record: in vivo. The method, boiled down:
as §2

A further data set deals with Rattus norvegicus. Nature of the data set: Total drug excretion in F344 rat at 1 mg/kg, po administered as single dose after 0 to 168 hrs by scintillation counting method. The data set is classed as ADME, organism-based. The arrangement: dose 1 mg/kg, route oral. The settings on record: in vivo. The method, boiled down:
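Fasted F344 rats (n = 4) received [14C]-labelled drug at 1 mg/kg (41.9 µCi/kg), iv via tail vein or oral. They were housed in metabolic cages. Urine and feces were collected to 168 h, and expired CO2 was trapped in 2-aminoethanol/2-methoxyethanol to 48 h. Radioactivity was counted by liquid scintillation, feces after homogenization. Results are % of dose.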

A short description of data set [8]: Drug excretion in F344 rat expired air at 1 mg/kg, iv administered as single dose after 0 to 48 hrs by scintillation counting method. It counts as ADME, organism-based. The arrangement: dose 1 mg/kg, route intravenous. The note with it: in vivo. The procedure, abridged:
as §2

A short description of data set [9]: Drug distribution in F344 rat cecum at 1 mg/kg, po administered as single dose after 4 hrs by scintillation counting method. The data set is classed as ADME, organism-based, Caecum. The arrangement: dose 1 mg/kg, route oral. The note with it: in vivo. The method, boiled down: as §1
Data set [10] can be described thus: Cmax in cynomolgus monkey at 3 mg/kg, po administered as single dose by LC-MS/MS method. It counts as ADME, organism-based, Macaca fascicularis. On the set-up: dose 3 mg/kg, route oral. The note with it: in vivo. The procedure, abridged:
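Fasted male F344 rats (146–185 g) and cynomolgus monkeys (3.48–4.29 kg), n = 4 each, received a single oral dose; monkeys had 2-week washouts. Plasma sampled up to 48 h, stored at […], assayed by LC-MS/MS with a deuterated internal standard. Cmax taken from observed data by noncompartmental analysis; mean ± S.D. (n = 3 or 4).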

The nature of data set [11]: Clearance in F344 rat at 3 mg/kg, iv administered as single dose by LC-MS/MS method. It counts as ADME, organism-based. On the set-up: dose 3 mg/kg, route intravenous. The settings on record: in vivo. The method, boiled down: (§3)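 Fasted male F344 rats (146–185 g) and male cynomolgus monkeys (3.48–4.29 kg), n = 4 each, received a single iv dose; monkeys had 2-week washouts between doses. Blood was sampled up to 48 h and plasma stored at […]. Plasma parent was quantified by LC-MS/MS with a deuterated internal standard. CL = dose/AUC0–inf by noncompartmental analysis; mean ± S.D.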

The nature of data set [12]: Half life in cynomolgus monkey at 10 mg/kg, iv administered as single dose by LC-MS/MS method. The data set is classed as ADME, organism-based, Macaca fascicularis. The settings on record: in vivo. On the set-up: dose 10 mg/kg, route intravenous. The procedure, abridged:
(§4)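 Male F344 rats (146–185 g) and male cynomolgus monkeys (3.48–4.29 kg), n = 4 each, fasted overnight, received single iv or oral doses of 0.3, 1.0, 3.0 or 10.0 mg/kg. Monkeys had 2-week washouts between doses. Plasma was sampled to 48 h and assayed by LC-MS/MS with deuterated internal standard. Noncompartmental analysis: tmax observed; t1/2 by regression on ≥3 terminal log points; Vss = dose·AUMC/(AUC0–inf)²; Foral = oral/iv AUC0–inf at the same dose.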

Data set [13] in a line: Volume of distribution at steady state in cynomolgus monkey at 0.3 mg/kg, iv administered as single dose by LC-MS/MS method. The data set is classed as ADME, organism-based, Macaca fascicularis. On the set-up: dose 0.3 mg/kg, route intravenous. The note with it: in vivo, read-out: Vdss. The procedure, abridged:
as §4

Data set [14] can be described thus: Half life in F344 rat at 0.3 mg/kg, po administered as single dose by LC-MS/MS method. The data set is classed as ADME, organism-based. On the set-up: dose 0.3 mg/kg, route oral. The note with it: in vivo.
A short description of data set [15]: Oral bioavailability in F344 rat at 0.3 mg/kg administered as single dose by LC-MS/MS method. The data set is classed as ADME, organism-based. The note with it: in vivo. The method, boiled down: as §4
The nature of data set [16]: Tmax in cynomolgus monkey at 1 mg/kg, po administered as single dose by LC-MS/MS method. It counts as ADME, organism-based, Macaca fascicularis. On the set-up: dose 1 mg/kg, route oral. The note with it: in vivo. The procedure, abridged: as §4
Data set [17] in a line: Half life in cynomolgus monkey at 1 mg/kg, iv administered as single dose by LC-MS/MS method. The data set is classed as ADME, organism-based, Macaca fascicularis. On the set-up: dose 1 mg/kg, route intravenous. The note with it: in vivo. The method, boiled down:
as §4

A short description of data set [18]: Clearance in F344 rat at 0.3 mg/kg, iv administered as single dose by LC-MS/MS method. It counts as ADME, organism-based. The settings on record: in vivo. On the set-up: dose 0.3 mg/kg, route intravenous. The procedure, abridged:
as §3

Data set [19] in a line: AUC (0 to infinity) in cynomolgus monkey at 3 mg/kg, iv administered as single dose by LC-MS/MS method. On the set-up: time infinity, dose 3 mg/kg, route intravenous. The note with it: plasma. The data set is classed as ADME, organism-based, Macaca fascicularis. The method, boiled down:
(§5)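 Fasted male F344 rats (146–185 g) or male cynomolgus monkeys (3.48–4.29 kg), n = 4 per dose, given single iv or oral dose of 0.3, 1.0, 3.0 or 10.0 mg/kg; monkeys dosed with 2-week washouts. Blood sampled to 48 h; plasma stored frozen. LC-MS/MS with deuterated internal standard. Noncompartmental analysis: AUClast by trapezoidal rule; AUC0–inf = AUClast + Ctz/terminal rate constant; mean ± S.D.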

Data set [20] is described as follows: AUClast in F344 rat at 0.3 mg/kg, iv administered as single dose by LC-MS/MS method. On the set-up: time 0 - last, dose 0.3 mg/kg, route intravenous. The data set is classed as ADME, organism-based. The note with it: plasma. The procedure, abridged:
as §5

Consider `C[C@H]1O[C@@H](O[C@H]2[C@H](O)[C@@H](O)[C@@H](O[14C@H]3[14C@H](O)[14CH2]N[14C@@H]3[14CH2]O)O[C@@H]2CO)[C@H](O)[C@@H](O)[C@@H]1O`, for which the Drug metabolism entry in data set [1] was “metabolite_not_detected”; in [4], “metabolite_detected”; in data set [6] it was “metabolite_detected”. For the same compound, the values for the Drug uptake (in the data set with Ileum; in data set [9]) were 33.9% and 49.4%, respectively. For the same compound, the Drug excretion in [2] came out at 4.54%; in [3], 17.82%; in the data set with Cynomolgus monkey, 94.29%; in [5], 15.32%; in [7], 70.49%; with Rattus norvegicus, 97.94%. For the same compound, in data set [8], the Drug excretion was determined as 0.82%.
In the case of `C[C@H]1O[C@@H](O[C@H]2[C@H](O)[C@@H](O)[C@@H](O[C@H]3[C@H](O)CN[C@@H]3CO)O[C@@H]2CO)[C@H](O)[C@@H](O)[C@@H]1O`, the Cmax – broadly, the peak of the concentration-time curve – in data set [10] is 44.8 ng/mL. The clearance (as a rule, the volume of plasma or blood freed of the substance per unit of time) came to 2.67 mL/min/kg in data set [11] and 2.73 mL/min/kg in data set [18]. The values for the half-life in [12], in data set [14] and in [17] were 30 h, 2.69 h and 21.4 h, respectively. Besides, in [13], the Vd turned out to be 0.233 L/kg. Further, in data set [15], the bioavailability (in general, dose-corrected exposure relative to a reference, in per cent) was 2.44%. Moreover, in data set [16], the Tmax (usually the time from dosing to the highest level) came to 1.75 h. Further, the total exposure AUC(0-inf) (as a rule, total exposure, with the tail of the curve extrapolated) in [19] amounted to 18200 ng·h/mL. For the same compound, the AUC(0-t) (as a rule, exposure summed from dosing to a finite time, without extrapolation to infinity) in data set [20] was determined as 1860 ng·h/mL.

The values are drawn from ChEMBL document CHEMBL3526127, “Absorption, elimination, and metabolism of CS-1036, a novel α-amylase inhibitor in rats and monkeys, and the relationship between gastrointestinal distribution and suppression of glucose absorption” (Drug Metab Dispos, 2013).
